Measured values reported in article PMC5724766 (Bioorganic & medicinal chemistry, 2016).

Tests used:
[1] = system: proteasome; conditions: cited from earlier work; for IC50: read-out: IC50, proteasome inhibition
[2] = biological target: purified human 20S proteasome, tryptic (β2)-like activity (Homo sapiens, UniProt Q99436); assay: 20S proteasome trypsin-like; format: biochemical
Procedure, shortened: (§1)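 Purified human 20S proteasome (1 nM) in 50 mM Tris-HCl pH 7.5 with 0.03% SDS and 50 μM fluorogenic substrate at 37 °C: Z-LLE-AMC for caspase-like activity, Z-ARR-AMC for trypsin-like activity. Released aminomethylcoumarin read at ex 380/em 460 nm every minute for 30 min. Maximum fluorescence increase per minute gives the specific activity of each sample.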

[3] = biological target: purified human 20S proteasome, caspase (β1)-like activity (Homo sapiens, UniProt P28072); assay: 20S proteasome caspase-like; format: biochemical
Procedure, shortened: as §1

Nc1ccc(O)c2ncccc12 [5-AHQ, 5-amino-8-hydroxyquinoline]
IC50 [1]: 0.6 to 5 µM

Cc1cc(C)c2cc(C3=CCCCC3)c(C)nc2c1 [Compound 7, 3-Cyclohexenyl-2,5,7-trimethylquinoline]
IC50 [2]: > 25 µM

Cc1nc2ccc(N3CCCCC3)cc2cc1C1=CCCCC1 [Compound 25, 3-Cyclohexenyl-2-methyl-6-piperidinylquinoline]
inhibition of tryptic-like activity (in words) ([2]; purified human 20S proteasome, Suppl. Fig. S6): not the tryptic-like activity | IC50 [3]: 10.9 µM

O=C1C(Cl)=C(Nc2ccc(S(=O)(=O)Nc3ccccn3)cc2)C(=O)c2ccccc21 [PI-083]
IC50 [1]: ~1 µM

CCN(CC)CCCC(C)Nc1ccnc2cc(Cl)ccc12 (stereo not drawn) [chloroquine]
proteasome inhibitory activity (in words) [1]: millimolar activity
